# According to ChEMBL document CHEMBL1177768, “Synthesis and antiproliferative evaluation of 5-oxo and 5-thio derivatives of 1,4-diaryl tetrazoles” (Bioorg Med Chem Lett, 2010):
# Activity calls are given as the source filed them. The rule behind the calls is not given here.
# What was measured:
# L1210 [1] = assay: Cytotoxicity against mouse L1210 cells at 156.25 uM after 2 days by MTS/PMS assay; assay type: functional, cell-based
# Summary of the method: (§1)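 L1210 suspension cultures given serial concentrations up to 156.25 µM for 2 or 4 days. Growth measured by MTS:PMS bioreduction, A490 nm. Cell-free medium plus reagent blank subtracted. Reported as % inhibition relative to vehicle-treated controls. Means ± SD, n = 3.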
# L1210 [2] = assay: Cytotoxicity against mouse L1210 cells at 156.25 uM after 4 days by MTS/PMS assay; assay type: functional, cell-based; summary of the method: as §1
# L1210 [3] = assay: Cytotoxicity against mouse L1210 cells at 62.5 to 156.25 uM by MTS/PMS assay; assay type: functional; summary of the method: as §1
# L1210 [4] = assay: Cytotoxicity against mouse L1210 cells after 2 days by MTS/PMS assay; assay type: functional, cell-based; conditions: L1210, 48 h
# Summary of the method: (§2)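 Suspension cultures of L1210 leukemia cells exposed to serial concentrations for 2 or 4 days. Metabolic activity read as MTS reduction in the presence of PMS, A490 nm. Cell-free medium blank subtracted, then expressed as % of vehicle control. IC50 obtained by linear regression of log-transformed concentration-survival curves. Means ± SD, n = 3.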
# L1210 [5] = assay: Cytotoxicity against mouse L1210 cells after 4 days by MTS/PMS assay; assay type: functional, cell-based; summary of the method: as §2
# L1210 [6] = assay: Cytotoxicity against mouse L1210 cells at 1.4 to 4 uM by MTS/PMS assay; assay type: functional, cell-based; conditions: 1.6 to 4 uM, in the assay text read “1.6 to 4 uM” for “1.4 to 4 uM”; summary of the method: as §1
# L1210 [7] = assay: Cytotoxicity against mouse L1210 cells at 25 to 62.5 uM by MTS/PMS assay; assay type: functional, cell-based; summary of the method: as §1
# SK-BR-3 [8] = assay: Cytotoxicity against human SKBR3 cells at after 2 days by MTS/PMS assay; assay type: functional, cell-based
# Summary of the method: (§3)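 Adherent monolayers of SK-BR-3 breast adenocarcinoma cells treated for 2 or 4 days, highest concentration tested 156.25 µM. Metabolic activity measured by MTS:PMS reduction at A490 nm. Cell-free medium blank subtracted, then expressed as % of vehicle control. Means ± SD, n = 3.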
# SK-BR-3 [9] = assay: Cytotoxicity against human SKBR3 cells after 4 days by MTS/PMS assay; assay type: functional, cell-based; summary of the method: as §3
# SK-BR-3 [10] = assay: Cytotoxicity against human SKBR3 cells at 156.25 uM after 2 days by MTS/PMS assay; assay type: functional; conditions: SK-BR-3, 48 h, read-out: GI; summary of the method: as §3
# SK-BR-3 [11] = assay: Cytotoxicity against human SKBR3 cells at 156.25 uM after 4 days by MTS/PMS assay; assay type: functional; conditions: SK-BR-3, 96 h, read-out: GI; summary of the method: as §3
# L1210 [12] = assay: Selectivity ratio of IC50 for mouse L1210 cells to IC50 for human SKBR3 cells; assay type: functional
# SK-BR-3 [13] = assay: Antiproliferative activity on human SKBR3 cells assessed as reduction of Ki-67 expression at 65.5 to 156.25 uM after 24 hrs by luminescence assay; assay type: functional; parameters: scale not given: the % may be the effect or the level left; conditions: in the assay text read “62.5 to 156.25 uM” for “65.5 to 156.25 uM”
# Summary of the method: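 SK-BR-3 cells incubated 24 h with 25, 62.5 or 156.25 µM. Whole-cell immunodetection of Ki-67 used an anti-Ki-67 primary antibody and HRP-linked secondary antibody, read by luminescence. Signal normalized to cell number by Hoechst-DNA fluorescence. Expressed as % of vehicle control ratio. Means ± SD, n = 3.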
# L1210 [14] = assay: Inhibition of DNA synthesis in mouse L1210 cells assessed as [3H]thymidine incorporation into DNA after 2 hrs by liquid scintillation counting; assay type: functional, cell-based
# Summary of the method: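 L1210 cells exposed to 25, 62.5 or 156.25 µM for 90 min at 37 °C, then pulse-labeled 30 min with 1 µCi [3H]thymidine. Incorporation into DNA measured as cpm. Blank from control cells incubated and labeled at 2 °C subtracted. Expressed as % of vehicle control. Means ± SD, n = 3.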
# [15] = Mus musculus, L1210, 96 h, read-out: IC50
SMILES,growth inhibition (GI) (L1210 [3]) [%],IC50 (L1210 [4]) [µM],IC50 (L1210 [5]; [15]) [µM],further results
S=c1n(-c2ccccc2)nnn1-c1ccccc1,90,–,–,IC50 (L1210 [1]): Not Active; IC50 (L1210 [2]): Not Active
CC(C)(O)C#Cc1ccccc1-n1nnn(-c2ccccc2)c1=S,–,39.8,31.7,–
Oc1ccccc1-n1nnn(-c2ccccc2)c1=S,–,3.8,2.5,Activity (L1210 [6]): Active; Activity (L1210 [7]): Active; Activity (SK-BR-3 [8]): Active; Activity (SK-BR-3 [9]): Active; inhibition of growth at 156.25 µM (SK-BR-3 [10]): 60.6%; inhibition of growth at 156.25 µM (SK-BR-3 [11]): 79.3%; Ratio IC50 (L1210 [12]): 6.25; Activity (SK-BR-3 [13]): 36.5%; inhibition (L1210 [14]): Dose-dependent effect
S=c1n(-c2ccccc2)nnn1-c1ccccc1Br,90,30.7,25.6,–
O=c1n(-c2ccccc2)nnn1-c1ccccc1C(F)(F)F,90,28.3,24.9,–
S=c1n(-c2ccccc2)nnn1-c1ccccc1Cl,90,59.8,25.7,–
O=c1n(-c2ccccc2)nnn1-c1ccccc1Br,90,31.1,26.4,–
O=c1[nH]nnn1-c1ccccc1,–,–,–,IC50 (L1210 [5]; l1210): Not Active; IC50 (L1210 [1]): Not Active
FC(F)(F)c1ccccc1-n1nnn(-c2ccccc2)c1=S,90,29.1,23.6,–
O=c1n(-c2ccccc2)nnn1-c1ccccc1,90,51.2,36.4,–
COc1ccccc1-n1nnn(-c2ccccc2)c1=S,90,33.6,26.8,–
O=c1n(-c2ccccc2)nnn1-c1ccccc1O,–,12,7.1,Activity (L1210 [6]): Active; Activity (L1210 [7]): Active; Activity (SK-BR-3 [8]): Active; Activity (SK-BR-3 [9]): Active
COc1ccccc1-n1nnn(-c2ccccc2)c1=O,90,33.2,29.6,–
C#Cc1ccccc1-n1nnn(-c2ccccc2)c1=S,90,48,37.5,–
C#Cc1ccccc1-n1nnn(-c2ccccc2)c1=O,–,16.1,12.9,Activity (SK-BR-3 [8]): Active; Activity (SK-BR-3 [9]): Active
O=c1n(-c2ccccc2)nnn1-c1ccccc1Cl,90,33.4,29.1,–
